Measured values from ChEMBL document CHEMBL1136924 (J Med Chem, 2009).
Calls of active or inactive are those of the source.

Columns and labels:
[1] = biological target: T1, 5-hydroxytryptamine receptor 3A (Rattus norvegicus, UniProt P35563); assay: Displacement of [3H]LY278584 from 5HT3 receptor in rat cortical homogenate
T1 sequence (P35563 whole entry): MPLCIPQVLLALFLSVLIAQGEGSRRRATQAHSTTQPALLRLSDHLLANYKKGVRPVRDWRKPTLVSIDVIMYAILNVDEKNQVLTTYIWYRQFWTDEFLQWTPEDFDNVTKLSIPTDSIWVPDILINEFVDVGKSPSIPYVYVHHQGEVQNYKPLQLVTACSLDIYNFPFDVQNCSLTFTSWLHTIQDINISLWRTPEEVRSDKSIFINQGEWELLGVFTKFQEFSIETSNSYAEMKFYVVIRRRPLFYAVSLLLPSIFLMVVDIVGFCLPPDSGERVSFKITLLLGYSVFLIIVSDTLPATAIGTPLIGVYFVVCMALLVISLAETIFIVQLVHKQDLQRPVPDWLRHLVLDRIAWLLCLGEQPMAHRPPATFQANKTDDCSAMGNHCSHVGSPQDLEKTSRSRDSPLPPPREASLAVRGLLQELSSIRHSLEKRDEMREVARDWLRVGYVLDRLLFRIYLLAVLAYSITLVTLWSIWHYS

[2] = biological target: T1, 5-hydroxytryptamine receptor 3A; assay: Displacement of [3H]zacopride from 5HT3 receptor in rat cortex
[3] = biological target: T2, 5-hydroxytryptamine receptor 1A (Rattus norvegicus, UniProt P19327); assay: Displacement of [3H]8-OHDPAT from 5HT1A receptor in rat hippocampus; assay type: tissue-based
T2 sequence (P19327 whole entry): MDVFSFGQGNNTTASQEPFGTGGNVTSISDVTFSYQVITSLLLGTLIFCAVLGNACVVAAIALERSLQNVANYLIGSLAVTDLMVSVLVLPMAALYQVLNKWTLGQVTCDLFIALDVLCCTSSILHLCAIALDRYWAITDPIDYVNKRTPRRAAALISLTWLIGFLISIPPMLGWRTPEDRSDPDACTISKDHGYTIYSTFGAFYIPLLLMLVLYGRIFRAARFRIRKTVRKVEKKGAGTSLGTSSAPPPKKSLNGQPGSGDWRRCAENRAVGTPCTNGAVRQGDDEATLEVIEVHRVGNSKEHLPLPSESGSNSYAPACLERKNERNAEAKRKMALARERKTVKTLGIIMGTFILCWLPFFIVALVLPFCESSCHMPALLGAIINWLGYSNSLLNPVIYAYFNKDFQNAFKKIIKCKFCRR

[4] = biological target: T3, 5-hydroxytryptamine receptor 3A (Cavia porcellus) (UniProt O70212); assay: Agonist activity at 5HT3 receptor in voltage-stimulated guinea pig left atrium assessed as positive inotropic potency; assay type: functional, tissue-based; conditions: Cardiac atrium
T3 sequence (whole entry): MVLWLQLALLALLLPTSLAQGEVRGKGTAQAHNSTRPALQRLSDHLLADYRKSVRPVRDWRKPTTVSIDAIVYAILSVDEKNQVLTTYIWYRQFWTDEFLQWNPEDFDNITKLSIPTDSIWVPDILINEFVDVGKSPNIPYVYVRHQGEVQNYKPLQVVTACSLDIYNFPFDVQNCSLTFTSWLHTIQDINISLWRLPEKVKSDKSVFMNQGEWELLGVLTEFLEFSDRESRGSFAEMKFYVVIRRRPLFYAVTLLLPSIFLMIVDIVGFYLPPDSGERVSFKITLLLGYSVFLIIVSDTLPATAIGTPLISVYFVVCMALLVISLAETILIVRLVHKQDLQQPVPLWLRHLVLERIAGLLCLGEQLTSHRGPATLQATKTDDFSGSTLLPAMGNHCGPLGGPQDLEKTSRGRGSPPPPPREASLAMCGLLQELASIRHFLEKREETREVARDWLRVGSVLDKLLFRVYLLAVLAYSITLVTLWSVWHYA
Summary of the method: (§1)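 Isolated guinea pig atria in PSS (Tyrode) with ketanserin 1 µM, 95% O2-5% CO2, pH 7.4, 35 °C. Right atrium beating spontaneously (rate); left atrium paced 1 Hz, 0.6-0.8 ms pulses near 50% threshold (force). Isometric recording after 45-60 min stabilization.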

[5] = biological target: T3, 5-hydroxytryptamine receptor 3A (Cavia porcellus); assay: Intrinsic activity at 5HT3 receptor in voltage-stimulated guinea pig left atrium assessed as positive inotropic potency relative to serotonin; assay type: tissue-based; conditions: Cardiac atrium
Summary of the method: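 Electrically paced guinea pig left atrium (1 Hz) in PSS containing ketanserin 1 µM, pH 7.4, 35 °C. Contractile force recorded isometrically while cumulative concentrations of 0.1-100 µM were added (DMSO ≤0.3%). Intrinsic activity is expressed as the maximal response relative to that of 5-HT.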

[6] = biological target: T3, 5-hydroxytryptamine receptor 3A (Cavia porcellus); assay: Intrinsic activity at 5HT3 receptor in spontaneously beating guinea pig right atrium assessed as positive chronotropic potency relative to serotonin; conditions: Cardiac atrium
Summary of the method: (§2)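 Guinea pig left and right atria were hung in a 15 mL bath of PSS (pH 7.4, 95% O2-5% CO2, 35 °C) with ketanserin 1 µM. The right atrium beat spontaneously; the left was paced at 1 Hz. Cumulative doses (0.1-100 µM; DMSO ≤0.3%) were added after 45-60 min stabilization. Rate or isometric force was recorded. EC50 came from Probit analysis, n≥4. Intrinsic activity was taken relative to 5-HT.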

[7] = biological target: T3, 5-hydroxytryptamine receptor 3A (Cavia porcellus); assay: Agonist activity at 5HT3 receptor in spontaneously beating guinea pig right atrium assessed as positive chronotropic potency; assay type: functional, tissue-based; conditions: Cardiac atrium; summary of the method: as §1
[8] = biological target: T4, Alpha-2A adrenergic receptor (Rattus norvegicus, UniProt P22909); assay: Displacement of [3H]RX821002 from adrenergic alpha2 receptor in rat cortex
T4 sequence (P22909 whole entry): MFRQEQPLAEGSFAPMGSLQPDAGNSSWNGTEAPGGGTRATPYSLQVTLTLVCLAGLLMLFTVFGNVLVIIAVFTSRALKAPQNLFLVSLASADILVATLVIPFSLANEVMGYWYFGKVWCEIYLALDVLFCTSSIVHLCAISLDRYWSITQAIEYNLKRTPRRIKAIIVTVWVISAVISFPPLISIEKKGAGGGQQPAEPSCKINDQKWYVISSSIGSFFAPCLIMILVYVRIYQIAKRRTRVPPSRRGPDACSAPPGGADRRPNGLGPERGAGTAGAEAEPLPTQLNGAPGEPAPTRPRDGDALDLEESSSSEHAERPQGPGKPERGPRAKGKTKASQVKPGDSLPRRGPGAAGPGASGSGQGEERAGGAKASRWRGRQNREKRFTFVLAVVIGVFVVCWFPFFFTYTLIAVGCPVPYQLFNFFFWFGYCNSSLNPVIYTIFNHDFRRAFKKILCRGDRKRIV

D(1A) dopamine receptor = D(1A) dopamine receptor (Rattus norvegicus, UniProt P18901); assay: Displacement of [3H]SCH-23390 from dopamine D1 receptor in rat striatum
Sequence of D(1A) dopamine receptor (P18901 whole entry): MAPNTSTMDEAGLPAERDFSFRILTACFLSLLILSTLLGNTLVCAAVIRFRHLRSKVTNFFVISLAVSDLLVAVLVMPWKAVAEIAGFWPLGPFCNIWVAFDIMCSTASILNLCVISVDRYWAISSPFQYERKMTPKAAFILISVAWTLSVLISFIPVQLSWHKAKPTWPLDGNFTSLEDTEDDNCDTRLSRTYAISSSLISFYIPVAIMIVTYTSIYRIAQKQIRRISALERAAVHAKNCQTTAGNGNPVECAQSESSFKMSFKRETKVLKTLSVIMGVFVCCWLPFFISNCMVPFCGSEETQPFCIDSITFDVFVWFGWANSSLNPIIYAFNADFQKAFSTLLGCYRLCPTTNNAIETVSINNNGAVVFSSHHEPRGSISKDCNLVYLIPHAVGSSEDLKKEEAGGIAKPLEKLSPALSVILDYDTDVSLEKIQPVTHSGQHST

[9] = biological target: 5-hydroxytryptamine receptor 2A (Rattus norvegicus, UniProt P14842); assay: Displacement of [3H]ketanserin from 5HT2A receptor in rat cortex
Sequence of 5-hydroxytryptamine receptor 2A (P14842 whole entry): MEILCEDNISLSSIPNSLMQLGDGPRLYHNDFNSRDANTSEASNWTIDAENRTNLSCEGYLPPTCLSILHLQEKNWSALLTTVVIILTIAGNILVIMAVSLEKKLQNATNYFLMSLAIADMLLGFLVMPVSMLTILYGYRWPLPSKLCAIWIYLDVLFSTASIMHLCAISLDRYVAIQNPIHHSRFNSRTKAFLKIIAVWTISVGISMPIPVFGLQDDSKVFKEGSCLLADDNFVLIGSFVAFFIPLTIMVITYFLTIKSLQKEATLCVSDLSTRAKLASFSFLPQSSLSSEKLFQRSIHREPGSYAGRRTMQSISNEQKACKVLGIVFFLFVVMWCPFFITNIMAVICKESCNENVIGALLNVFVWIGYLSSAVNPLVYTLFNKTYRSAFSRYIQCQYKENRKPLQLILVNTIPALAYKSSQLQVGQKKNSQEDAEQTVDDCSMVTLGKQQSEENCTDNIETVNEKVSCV

[10] = biological target: Muscarinic acetylcholine receptor; assay: Displacement of [3H]QNB from muscarinic receptor in rat cortex
[11] = biological target: 5-hydroxytryptamine receptor 4 (Cavia porcellus, UniProt O70528); assay: Displacement of [3H]GR-113808 from 5HT4 receptor in guinea pig striatum
Sequence of 5-hydroxytryptamine receptor 4 (O70528 whole entry): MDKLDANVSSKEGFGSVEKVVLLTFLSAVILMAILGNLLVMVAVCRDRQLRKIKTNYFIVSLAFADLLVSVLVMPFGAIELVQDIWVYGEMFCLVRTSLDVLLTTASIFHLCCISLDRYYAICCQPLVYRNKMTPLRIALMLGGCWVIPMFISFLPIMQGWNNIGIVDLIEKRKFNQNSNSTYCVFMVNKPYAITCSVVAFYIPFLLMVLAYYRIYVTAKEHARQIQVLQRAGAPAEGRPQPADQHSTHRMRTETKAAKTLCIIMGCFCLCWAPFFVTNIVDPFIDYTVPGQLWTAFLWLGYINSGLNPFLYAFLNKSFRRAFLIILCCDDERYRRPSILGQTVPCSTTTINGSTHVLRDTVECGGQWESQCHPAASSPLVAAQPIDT

[12] = biological target: T5, Adrenergic receptor alpha-1 (Rattus norvegicus, UniProt P15823+P23944+P43140); assay: Displacement of [3H]prazosin from adrenergic alpha1 receptor in rat cortex
T5 sequence (P15823 whole entry): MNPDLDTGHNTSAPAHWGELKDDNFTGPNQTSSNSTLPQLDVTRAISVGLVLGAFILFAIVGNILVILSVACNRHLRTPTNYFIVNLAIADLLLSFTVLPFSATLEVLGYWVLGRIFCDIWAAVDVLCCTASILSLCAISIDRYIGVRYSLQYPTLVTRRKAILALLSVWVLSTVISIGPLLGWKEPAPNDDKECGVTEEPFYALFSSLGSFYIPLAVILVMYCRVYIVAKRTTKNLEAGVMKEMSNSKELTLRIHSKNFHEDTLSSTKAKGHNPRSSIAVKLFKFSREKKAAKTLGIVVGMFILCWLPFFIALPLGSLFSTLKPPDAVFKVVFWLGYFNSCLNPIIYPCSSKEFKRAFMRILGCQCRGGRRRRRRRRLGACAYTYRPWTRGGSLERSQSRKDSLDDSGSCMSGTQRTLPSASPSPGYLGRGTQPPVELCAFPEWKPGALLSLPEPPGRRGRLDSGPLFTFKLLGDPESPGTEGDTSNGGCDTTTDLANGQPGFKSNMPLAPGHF
T5 sequence (P23944 whole entry): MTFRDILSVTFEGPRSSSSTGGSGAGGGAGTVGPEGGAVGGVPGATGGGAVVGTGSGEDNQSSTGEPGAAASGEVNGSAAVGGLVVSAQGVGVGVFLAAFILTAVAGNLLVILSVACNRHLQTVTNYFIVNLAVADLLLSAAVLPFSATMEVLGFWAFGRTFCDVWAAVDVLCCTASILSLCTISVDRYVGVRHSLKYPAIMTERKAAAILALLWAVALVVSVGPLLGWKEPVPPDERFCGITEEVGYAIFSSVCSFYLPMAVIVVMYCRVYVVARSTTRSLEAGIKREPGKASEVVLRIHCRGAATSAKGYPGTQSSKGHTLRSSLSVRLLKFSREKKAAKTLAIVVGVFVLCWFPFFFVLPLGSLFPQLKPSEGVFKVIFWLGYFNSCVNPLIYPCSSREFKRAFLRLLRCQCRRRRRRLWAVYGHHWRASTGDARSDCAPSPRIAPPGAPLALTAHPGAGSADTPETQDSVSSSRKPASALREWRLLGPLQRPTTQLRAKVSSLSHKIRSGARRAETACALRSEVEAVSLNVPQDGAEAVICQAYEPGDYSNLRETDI
T5 sequence (P43140 whole entry): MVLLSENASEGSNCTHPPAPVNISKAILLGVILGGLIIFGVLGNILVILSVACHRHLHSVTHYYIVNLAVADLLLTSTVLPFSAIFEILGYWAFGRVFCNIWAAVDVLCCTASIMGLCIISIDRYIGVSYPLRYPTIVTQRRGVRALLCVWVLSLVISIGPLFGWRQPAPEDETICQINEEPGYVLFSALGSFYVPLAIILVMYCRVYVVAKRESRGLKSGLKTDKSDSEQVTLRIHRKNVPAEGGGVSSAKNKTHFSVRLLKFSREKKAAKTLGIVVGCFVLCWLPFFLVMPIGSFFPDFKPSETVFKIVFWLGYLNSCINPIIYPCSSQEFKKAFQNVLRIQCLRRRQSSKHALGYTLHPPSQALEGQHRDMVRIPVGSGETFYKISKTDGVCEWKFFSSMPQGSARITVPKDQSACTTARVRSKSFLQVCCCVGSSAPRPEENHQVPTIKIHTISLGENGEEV

D(2) dopamine receptor = D(2) dopamine receptor (Rattus norvegicus, UniProt P61169); assay: Displacement of [3H]spiperone from dopamine D2 receptor in rat striatum
Sequence of D(2) dopamine receptor (P61169 whole entry): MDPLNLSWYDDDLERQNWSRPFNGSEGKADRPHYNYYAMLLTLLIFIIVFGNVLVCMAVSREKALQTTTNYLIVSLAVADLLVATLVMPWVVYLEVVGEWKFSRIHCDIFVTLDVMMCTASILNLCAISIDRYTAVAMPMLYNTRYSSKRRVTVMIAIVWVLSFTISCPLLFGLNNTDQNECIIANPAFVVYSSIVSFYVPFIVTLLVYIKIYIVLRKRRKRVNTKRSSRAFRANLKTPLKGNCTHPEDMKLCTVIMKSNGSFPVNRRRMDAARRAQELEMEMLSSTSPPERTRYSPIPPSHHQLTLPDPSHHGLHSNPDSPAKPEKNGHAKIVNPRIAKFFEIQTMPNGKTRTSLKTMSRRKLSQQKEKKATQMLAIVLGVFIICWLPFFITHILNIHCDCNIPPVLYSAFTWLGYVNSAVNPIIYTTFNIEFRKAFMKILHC

[13] = biological target: T3, 5-hydroxytryptamine receptor 3A (Cavia porcellus); assay: Agonist activity at 5HT3 receptor in spontaneously beating guinea pig right atrium assessed as positive chronotropic potency at 100 uM; assay type: functional, tissue-based; conditions: Cardiac atrium; summary of the method: as §2
[14] = biological target: T3, 5-hydroxytryptamine receptor 3A (Cavia porcellus); assay: Agonist activity at 5HT3 receptor in guinea pig thoracic aorta assessed as positive contractility potency at 100 uM; assay type: functional, tissue-based
Summary of the method: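 Guinea pig aortic helicoidal strips in PSS at 35 °C, aerated, under 1 g resting force, washed every 20 min for 1 h. Compounds added cumulatively 0.1-100 µM (DMSO vehicle); isometric contraction recorded.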

[15] = biological target: T3, 5-hydroxytryptamine receptor 3A (Cavia porcellus); assay: Agonist activity at 5HT3 receptor in voltage-stimulated guinea pig left atrium assessed as positive inotropic potency at 100 uM; assay type: functional, tissue-based; conditions: Cardiac atrium; summary of the method: as §2
[16] = biological target: T6, 5-hydroxytryptamine receptor 3A (Cavia porcellus, UniProt O70212); assay: Antagonist activity at 5HT3 receptor in spontaneously beating guinea pig right atrium assessed as inhibition of serotonin-induced maximum response by noncompetitive binding assay; assay type: tissue-based, Cardiac atrium
T6 sequence (O70212 whole entry): T3 sequence (whole entry)
Summary of the method: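 Spontaneously beating guinea pig right atrium; 5-HT concentration-response curves (0.001-1.0 µM) before and after 30 min antagonist exposure at three concentrations. IC50 is inhibition of 50% of maximal 5-HT response, Probit analysis, n = 4-6.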

CS(=O)(=O)NC(=O)CN1CCN(c2nc3cc(F)ccc3n3cccc23)CC1
Ki [1]: 246 nM

NC(CO)C(=O)N1CCN(c2nc3cc(F)ccc3n3cccc23)CC1 (single isomer, unassigned)
Ki [1]: 237 nM

O=C(O)CN1CCN(c2nc3cc(O)ccc3n3cccc23)CC1
Ki [1]: 2.1 nM

Cc1cccc2nc(N3CCN(C)CC3)c3cccn3c12
Ki [2]: 0.8 nM | Ki [3]: > 10000 nM

Cc1[nH]c2ccc(O)cc2c1CCN
pD2 [4]: 5.51 | Intrinsic activity [5]: 1 | Intrinsic activity [6]: 1 | pD2 [7]: 5.06

Cc1cccc2nc(N3CCN(C(C(=O)O)c4ccccc4)CC3)c3cccn3c12 (stereo unspecified)
Ki [1]: 44 nM

Cc1cccc2nc(N3CCN(CC(=O)NO)CC3)c3cccn3c12
Ki [1]: 3 nM

Fc1ccc2c(c1)nc(N1CCN(Cc3ccccc3)CC1)c1cccn12
Ki [2]: 13 nM

N[C@H](CN1CCN(c2nc3cc(F)ccc3n3cccc23)CC1)C(=O)O
Ki [8]: > 10000 nM | Ki (D(1A) dopamine receptor): > 10000 nM | Ki [9]: > 10000 nM | Ki [1]: 1.2 nM | Ki [10]: > 10000 nM | Ki [11]: > 10000 nM | Ki [3]: 480 nM | Ki [12]: > 10000 nM | Ki (D(2) dopamine receptor): > 10000 nM

Fc1ccc2c(c1)nc(N1CCN(Cc3nnc[nH]3)CC1)c1cccn12
pD2 [13]: inactive | pD2 [14]: inactive | Ki [1]: 3.4 nM | pD2 [15]: inactive | IC50 [16]: 8510 nM
